Reference: ChEMBL document CHEMBL1773031, “Maklamicin, an antibacterial polyketide from an endophytic Micromonospora sp” (J Nat Prod, 2011)
pIC50: −log10 of the molar value. Values after ≈ are worked out from the molar mass of the structure shown.

Experiments:
Escherichia coli = assay: Antimicrobial activity against Escherichia coli NIH-JC2 after 20 hrs by microplate reader assay; type: functional; settings: NIH-JC2, 20 h
Outline: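 The E. coli preculture was grown in Mueller Hinton broth, shaken for 20 h at 30 °C, centrifuged and suspended in saline at 1 × 10^5 cells/mL. The suspension was combined in broth with sample dissolved in DMSO. Incubation was 20 h at 37 °C, with absorbance at 650 nm read on a microplate reader.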

Candida albicans = assay: Antimicrobial activity against Candida albicans IFO 1594 after 20 hrs by microplate reader assay; type: functional; settings: IFO 1594, 20 h
Outline: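 Yeast Nitrogen Base supplemented with 2% glucose was the medium. Cells were shaken for 20 h at 30 °C, pelleted and resuspended in saline at 1 × 10^5 cells/mL. They were mixed in medium with DMSO sample solution in 96-well plates and incubated for 20 h at 30 °C. Growth was measured as absorbance at 650 nm.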

Enterococcus faecalis = assay: Antimicrobial activity against Enterococcus faecalis NBRC 100480 after 20 hrs by microplate reader assay; type: functional; settings: NBRC 100480, 20 h
Outline: (§1)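 Grown in Mueller Hinton broth on a reciprocal shaker for 20 h at 30 °C, then pelleted and resuspended in saline at 1 × 10^5 cells/mL. The suspension was mixed into fresh broth in 96-well plates with test sample in DMSO. Plates were incubated for 20 h at 30 °C, and growth was read as absorbance at 650 nm.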

Bacillus subtilis = assay: Antimicrobial activity against Bacillus subtilis PCI219 after 20 hrs by microplate reader assay; type: functional; settings: PCI219, 20 h; outline: as §1
MCF7 = assay: Cytotoxicity against human MCF7 cells after 48 hrs by MTT assay; type: functional, cell-based; settings: MCF7, 48 h
HeLa = assay: Cytotoxicity against human HeLa cells after 48 hrs by MTT assay; type: functional, cell-based
Bacillus cereus = assay: Antimicrobial activity against Bacillus cereus NBRC 15305 after 20 hrs by microplate reader assay; type: functional; settings: NBRC 15305, 20 h; outline: as §1
Staphylococcus aureus = assay: Antimicrobial activity against Staphylococcus aureus IFO 12732 after 20 hrs by microplate reader assay; type: functional; settings: IFO 12732, 20 h; outline: as §1
Micrococcus luteus = assay: Antimicrobial activity against Micrococcus luteus ATCC 9343 after 20 hrs by microplate reader assay; type: functional; settings: ATCC 9343, 20 h; outline: as §1

Row | MIC (Escherichia coli) | MIC (Candida albicans) | MIC (Enterococcus faecalis) | MIC (Bacillus subtilis) | MIC (Bacillus cereus) | MIC (Staphylococcus aureus) | MIC (Micrococcus luteus) | Structure (SMILES) | pIC50 (MCF7) | pIC50 (HeLa)
1 | > 50 µg/mL | 50 µg/mL (≈ 95.3 µM) | 13 µg/mL (≈ 24.8 µM) | 1.7 µg/mL (≈ 3.24 µM) | 6.5 µg/mL (≈ 12.4 µM) | 13 µg/mL (≈ 24.8 µM) | 0.2 µg/mL (≈ 0.381 µM) | C[C@H]1CC[C@@H]2[C@H](C=C[C@H]3[C@H](C)/C=C/C[C@]4(C)C=C(CO)[C@H](C[C@@H](C)O)C[C@]45OC(=O)C(=C5O)C(=O)[C@@]23C)C1 [MAKLAMICIN] | 4.47 | 4.77
2 | 0.8 µg/mL |  | 0.2 µg/mL | 0.05 µg/mL | 1.5 µg/mL | 0.05 µg/mL | 0.1 µg/mL | CN(C)[C@@H]1C(O)=C(C(N)=O)C(=O)[C@@]2(O)C(O)=C3C(=O)c4c(O)cccc4[C@@](C)(O)[C@H]3C[C@@H]12.Cl [TETRACYCLINE HYDROCHLORIDE] |  | 
